According to ChEMBL document CHEMBL4354828, “Discovery of Taniborbactam (VNRX-5133): A Broad-Spectrum Serine- and Metallo-β-lactamase Inhibitor for Carbapenem-Resistant Bacterial Infections” (J Med Chem, 2020):
Converted amounts (≈) assume the structure as drawn.

How the values were obtained:
[1] = system: Escherichia coli; assay: Inhibition of NDM in Escherichia coli CDC-0452 assessed as meropenem antibacterial activity at 4 ug/ml after 16 to 20 hrs by CLSI-based microbroth dilution method (reference value: […] ug/ml)
[2] = system: Klebsiella pneumoniae; assay: Inhibition of OXA-232/OXA-9/TEM-1A/CTX-M-15/OXA-1 in Klebsiella pneumoniae CDC-0066 assessed as cefepime antibacterial activity at 8 ug/ml after 16 to 20 hrs by CLSI-based microbroth dilution method (Rvb > […] ug/ml)
[3] = system: Klebsiella pneumoniae; assay: Inhibition of VIM-27/CTX-M-15/SHV-11/OXA-1 in Klebsiella pneumoniae CDC-0040 assessed as meropenem antibacterial activity at 4 ug/ml after 16 to 20 hrs by CLSI-based microbroth dilution method
[4] = system: Klebsiella pneumoniae ATCC BAA-1705; assay: Inhibition of KPC-2 in Klebsiella pneumoniae ATCC BAA 1705 assessed as piperacillin antibacterial activity at 16 ug/ml after 16 to 20 hrs by CLSI-based microbroth dilution method (Rvb > […] ug/ml)
[5] = system: Escherichia coli; assay: Inhibition of NDM-1/CMY-6/OXA-1 in Escherichia coli CDC-0055 assessed as meropenem antibacterial activity at 4 ug/ml after 16 to 20 hrs by CLSI-based microbroth dilution method (reference value: […] ug/ml)
[6] = system: Klebsiella pneumoniae; assay: Inhibition of KPC-2/SHV12/TEM-1 in Klebsiella pneumoniae CDC-0361 assessed as piperacillin antibacterial activity at 16 ug/ml after 16 to 20 hrs by CLSI-based microbroth dilution method (Rvb > […] ug/ml)
[7] = system: Escherichia coli; assay: Inhibition of NDM in Escherichia coli CDC-0452 assessed as piperacillin antibacterial activity at 16 ug/ml after 16 to 20 hrs by CLSI-based microbroth dilution method (Rvb > […] ug/ml)
[8] = system: Klebsiella pneumoniae; assay: Inhibition of KPC-2/SHV12/TEM-1 in Klebsiella pneumoniae CDC-0361 assessed as meropenem antibacterial activity at 4 ug/ml after 16 to 20 hrs by CLSI-based microbroth dilution method (reference value: […] ug/ml)
[9] = system: Pseudomonas aeruginosa; assay: Inhibition of KPC-2/PDC-42 in Pseudomonas aeruginosa CDC-0356 assessed as cefepime antibacterial activity at 8 ug/ml after 16 to 20 hrs by CLSI-based microbroth dilution method (Rvb > […] ug/ml)
[10] = system: Klebsiella pneumoniae; assay: Inhibition of OXA-232/OXA-9/TEM-1A/CTX-M-15/OXA-1 in Klebsiella pneumoniae CDC-0066 assessed as piperacillin antibacterial activity at 16 ug/ml after 16 to 20 hrs by CLSI-based microbroth dilution method (Rvb > […] ug/ml)
[11] = system: Klebsiella pneumoniae; assay: Inhibition of KPC-2/SHV12/TEM-1 in Klebsiella pneumoniae CDC-0361 assessed as cefepime antibacterial activity at 8 ug/ml after 16 to 20 hrs by CLSI-based microbroth dilution method (reference value: […] ug/ml)
[12] = system: Escherichia coli; assay: Inhibition of NDM-1/CMY-6/OXA-1 in Escherichia coli CDC-0055 assessed as cefepime antibacterial activity at 8 ug/ml after 16 to 20 hrs by CLSI-based microbroth dilution method
Procedure, shortened: (§1)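 MDR β-lactamase-producing Gram-negative clinical isolates. […] MIC was reported as the inhibitor concentration that restores the partner's antibacterial activity.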

[13] = system: Pseudomonas aeruginosa; assay: Inhibition of VIM in Pseudomonas aeruginosa CDC-0457 assessed as meropenem antibacterial activity at 4 ug/ml after 16 to 20 hrs by CLSI-based microbroth dilution method
[14] = system: Klebsiella pneumoniae; assay: Inhibition of OXA-232/OXA-9/TEM-1A/CTX-M-15/OXA-1 in Klebsiella pneumoniae CDC-0066 assessed as meropenem antibacterial activity at 4 ug/ml after 16 to 20 hrs by CLSI-based microbroth dilution method (reference value: […] ug/ml)
[15] = system: Escherichia coli; assay: Inhibition of NDM in Escherichia coli CDC-0452 assessed as cefepime antibacterial activity after 16 to 20 hrs by CLSI-based microbroth dilution method (reference value: […] ug/ml)
[16] = system: Pseudomonas aeruginosa; assay: Inhibition of VIM in Pseudomonas aeruginosa CDC-0457 assessed as cefepime antibacterial activity at 8 ug/ml after 16 to 20 hrs by CLSI-based microbroth dilution method
[17] = system: Klebsiella pneumoniae ATCC BAA-1705; assay: Inhibition of KPC-2 in Klebsiella pneumoniae ATCC BAA 1705 assessed as cefepime antibacterial activity at 8 ug/ml after 16 to 20 hrs by CLSI-based microbroth dilution method; procedure, shortened: as §1
[18] = system: Klebsiella pneumoniae ATCC BAA-1705; assay: Inhibition of KPC-2 in Klebsiella pneumoniae ATCC BAA 1705 assessed as meropenem antibacterial activity at 4 ug/ml after 16 to 20 hrs by CLSI-based microbroth dilution method (reference value: […] ug/ml)
[19] = system: Klebsiella pneumoniae; assay: Inhibition of VIM-27/CTX-M-15/SHV-11/OXA-1 in Klebsiella pneumoniae CDC-0040 assessed as cefepime antibacterial activity at 8 ug/ml after 16 to 20 hrs by CLSI-based microbroth dilution method
[20] = system: Klebsiella pneumoniae; assay: Inhibition of VIM-27/CTX-M-15/SHV-11/OXA-1 in Klebsiella pneumoniae CDC-0040 assessed as piperacillin antibacterial activity at 16 ug/ml after 16 to 20 hrs by CLSI-based microbroth dilution method
[21] = system: Escherichia coli; assay: Inhibition of NDM-1/CMY-6/OXA-1 in Escherichia coli CDC-0055 assessed as piperacillin antibacterial activity at 16 ug/ml after 16 to 20 hrs by CLSI-based microbroth dilution method; procedure, shortened: as §1
[22] = system: Pseudomonas aeruginosa; assay: Inhibition of VIM in Pseudomonas aeruginosa CDC-0457 assessed as piperacillin antibacterial activity at 16 ug/ml after 16 to 20 hrs by CLSI-based microbroth dilution method
[23] = system: Pseudomonas aeruginosa; assay: Inhibition of KPC-2/PDC-42 in Pseudomonas aeruginosa CDC-0356 assessed as meropenem antibacterial activity at 4 ug/ml after 16 to 20 hrs by CLSI-based microbroth dilution method (reference value: […] ug/ml)
[24] = system: Pseudomonas aeruginosa; assay: Inhibition of KPC-2/PDC-42 in Pseudomonas aeruginosa CDC-0356 assessed as piperacillin antibacterial activity at 16 ug/ml after 16 to 20 hrs by CLSI-based microbroth dilution method (Rvb > […] ug/ml)
[25] = system: Klebsiella pneumoniae; assay: Inhibition of KPC-2 in Klebsiella pneumoniae assessed as meropenem antibacterial activity at 4 ug/ml after 16 to 20 hrs by CLSI-based microbroth dilution method (Rvb >= […] ug/ml)
[26] = Inhibition of bacterial OXA-48 using nitrocefin as substrate preincubated for 15 mins followed by susbtrate addition and measured after 10 mins by spectrophotometric method; parameters: species or system Bacteria
[27] = Inhibition of bacterial AmpC using nitrocefin as substrate preincubated for 15 mins followed by susbtrate addition and measured after 10 mins by spectrophotometric method; parameters: species or system Bacteria
[28] = Inhibition of bacterial KPC-2 using imipenem as substrate preincubated for 15 mins followed by susbtrate addition and measured after 10 mins by spectrophotometric method; parameters: species or system Bacteria
[29] = Inhibition of bacterial VIM-2 using nitrocefin as substrate preincubated for 15 mins followed by susbtrate addition and measured after 10 mins by spectrophotometric method; parameters: species or system Bacteria
Procedure, shortened: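 Purified β-lactamase inhibition. IC50 values are the average of duplicates unless otherwise indicated.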

[30] = biological target: Beta-lactamase VIM-2 (Pseudomonas aeruginosa) (UniProt Q9K2N0); assay: Inhibition of VIM-2 in Pseudomonas aeruginosa assessed as meropenem antibacterial activity at 4 ug/ml after 16 to 20 hrs by CLSI-based microbroth dilution method (Rvb >= […] ug/ml)
[31] = system: Klebsiella pneumoniae; assay: Inhibition of VIM-4 in Klebsiella pneumoniae assessed as meropenem antibacterial activity at 4 ug/ml after 16 to 20 hrs by CLSI-based microbroth dilution method (Rvb >= […] ug/ml)
[32] = system: Klebsiella pneumoniae; assay: Inhibition of OXA-48 in Klebsiella pneumoniae assessed as meropenem antibacterial activity at 4 ug/ml after 16 to 20 hrs by CLSI-based microbroth dilution method (Rvb >= […] ug/ml)
[33] = AUC (infinity) in mouse at 10 mg/kg, iv after 1 to 6 hrs by LC-MS/MS analysis; type: ADME, organism-based; parameters: dose 10 mg/kg, time infinity, route intravenous; conditions: in vivo

CC(=O)N[C@H]1Cc2cccc(C(=O)O)c2OB1O
MIC [1]: 8 µg/mL (≈ 32.1 µM) | MIC [2]: 1 µg/mL (≈ 4.02 µM) | MIC [3]: > 16 µg/mL | MIC [4]: 2 µg/mL (≈ 8.03 µM) | MIC [5]: 16 µg/mL (≈ 64.2 µM) | MIC [6]: 2 µg/mL (≈ 8.03 µM) | MIC [7]: > 16 µg/mL | MIC [8]: 0.0079 µg/mL (≈ 0.0317 µM) | MIC [9]: 2 µg/mL (≈ 8.03 µM) | MIC [10]: > 16 µg/mL | MIC [11]: 0.0079 µg/mL (≈ 0.0317 µM) | MIC [12]: > 16 µg/mL | MIC [13]: > 16 µg/mL | MIC [14]: 2 µg/mL (≈ 8.03 µM) | MIC [15]: 8 µg/mL (≈ 32.1 µM) | MIC [16]: > 16 µg/mL | MIC [17]: 0.0079 µg/mL (≈ 0.0317 µM) | MIC [18]: 0.0079 µg/mL (≈ 0.0317 µM) | MIC [19]: > 16 µg/mL | MIC [20]: > 16 µg/mL | MIC [21]: > 16 µg/mL | MIC [22]: > 16 µg/mL | MIC [23]: 2 µg/mL (≈ 8.03 µM) | MIC [24]: 2 µg/mL (≈ 8.03 µM)

NCc1ccc(CC(=O)N[C@H]2Cc3cccc(C(=O)O)c3OB2O)cc1
MIC [1]: 2 µg/mL (≈ 5.65 µM) | MIC [25]: 0.5 µg/mL (≈ 1.41 µM) | IC50 [26]: 1800 nM | IC50 [27]: 12 nM | MIC [2]: 4 µg/mL (≈ 11.3 µM) | MIC [3]: > 16 µg/mL | MIC [4]: 2 µg/mL (≈ 5.65 µM) | MIC [5]: 1 µg/mL (≈ 2.82 µM) | MIC [6]: 0.5 µg/mL (≈ 1.41 µM) | MIC [7]: 8 µg/mL (≈ 22.6 µM) | MIC [8]: 0.0079 µg/mL (≈ 0.0223 µM) | MIC [9]: 2 µg/mL (≈ 5.65 µM) | MIC [10]: > 16 µg/mL | MIC [11]: 0.0079 µg/mL (≈ 0.0223 µM) | IC50 [28]: 40 nM | MIC [12]: 4 µg/mL (≈ 11.3 µM) | MIC [13]: > 16 µg/mL | MIC [14]: 4 µg/mL (≈ 11.3 µM) | MIC [15]: 2 µg/mL (≈ 5.65 µM) | IC50 [29]: 270 nM | MIC [30]: 8 µg/mL (≈ 22.6 µM) | MIC [16]: 8 µg/mL (≈ 22.6 µM) | MIC [31]: 4 µg/mL (≈ 11.3 µM) | MIC [17]: 0.06 µg/mL (≈ 0.169 µM) | MIC [32]: 1 µg/mL (≈ 2.82 µM) | MIC [18]: 0.0079 µg/mL (≈ 0.0223 µM) | MIC [19]: > 16 µg/mL | MIC [20]: > 16 µg/mL | MIC [21]: 16 µg/mL (≈ 45.2 µM) | MIC [22]: > 16 µg/mL | MIC [23]: 1 µg/mL (≈ 2.82 µM) | MIC [24]: 2 µg/mL (≈ 5.65 µM)

CO/N=C(\C(=O)N[C@@H]1C(=O)N2C(C(=O)[O-])=C(C[N+]3(C)CCCC3)CS[C@H]12)c1csc(N)n1
AUC(0-inf) [33]: 15800 ng·h/mL
